Reference: ChEMBL document CHEMBL4406901, “Synthesis, 3D-structure and stability analyses of NRPa-308, a new promising anti-cancer agent” (Bioorg Med Chem Lett, 2019)

Tests used:
[1] = Retention time of compound in pH 7.4 at 1 mg incubated at 37 degree C by HPLC analysis; assay type: physicochemical
Procedure, shortened: (§1)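 Compound held in aqueous buffers at pH 0.9, 7.4 and 8.4 at 25 °C or 37 °C for up to 16 days; the chromatographic profile was followed by HPLC.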

[2] = system: BT-549; assay: Antiproliferative activity against human BT549 cells expressing NRP1 assessed as cell viability measured after 72 hrs by MTT assay; assay type: functional, cell-based; settings: BT-549, 72 h
[3] = Retention time of compound in human MDA-MB-231 cell lysates at 2 uM incubated at 37 degree C measured after 3 days by HPLC analysis; assay type: ADME, subcellular, Lysate; settings: mda-mb-231, 72 h
Procedure, shortened: (§2)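 MDA-MB-231 or BT-549 breast cancer cells were cultured with […] of compound for three days at 37 °C. Supernatant was analysed by HPLC. Cells were then washed and lysed with methanol, and the intracellular compound was measured by quantitative HPLC dosage, giving mol per sample.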

[4] = Retention time of compound in human BT549 cell lysates at 2 uM incubated at 37 degree C measured after 3 days by HPLC analysis; assay type: ADME, subcellular, Lysate; settings: bt-549, 72 h; procedure, shortened: as §2
[5] = Drug uptake in human MDA-MB-231 cells at 2 uM incubated at 37 degree C measured after 3 days by HPLC analysis; assay type: ADME, cell-based; settings: mda-mb-231, 72 h; procedure, shortened: as §2
[6] = system: MDA-MB-231; assay: Antitumour activity against human MDA-MB-231 cells xenografted in nude mouse assessed as reduction in tumour growth at 50 mg/kg, po administered every 3 days for 20 days and measured 3 times a week by caliper method relative to control; settings: MDA-MB-231, po, read-out: TGI
[7] = Chemical stability of compound in DMSO/aqueous buffer at 1 mg at pH 0.9 to 8.4 incubated at 25 degree C and measured upto 16 days by HPLC analysis; assay type: physicochemical; settings: read-out: Stability; procedure, shortened: as §1
[8] = system: MDA-MB-231; assay: Antiproliferative activity against human MDA-MB-231 cells expressing NRP1 assessed as cell viability measured after 72 hrs by MTT assay; assay type: functional, cell-based; settings: MDA-MB-231, 72 h
[9] = system: BT-549; assay: Antiproliferative activity against human BT549 cells expressing NRP1 assessed as cell viability measured after 48 hrs by MTT assay; assay type: functional, cell-based; settings: BT-549, 48 h
[10] = Retention time of compound in human BT549 cells at 2 uM incubated at 37 degree C measured after 3 days by HPLC analysis; assay type: ADME, cell-based; settings: bt-549, 72 h; procedure, shortened: as §2
[11] = system: MDA-MB-231; assay: Antiproliferative activity against human MDA-MB-231 cells expressing NRP1 assessed as cell viability measured after 48 hrs by MTT assay; assay type: functional, cell-based; settings: MDA-MB-231, 48 h
[12] = Retention time of compound at 1mg measured immediately by HPLC analysis; assay type: physicochemical
[13] = Retention time of compound in pH 0.91 at 1 mg incubated at 37 degree C by HPLC analysis; assay type: physicochemical; procedure, shortened: as §1
[14] = Retention time of compound in human MDA-MB-231 cells at 2 uM incubated at 37 degree C measured after 3 days by HPLC analysis; assay type: ADME, cell-based; settings: mda-mb-231, 72 h; procedure, shortened: as §2
[15] = Retention time of compound at in pH 8.4 at 1 mg incubated at 37 degree C by HPLC analysis; assay type: physicochemical; procedure, shortened: as §1
[16] = Drug uptake in human BT549 cells at 2 uM incubated at 37 degree C measured after 3 days by HPLC analysis; assay type: ADME, cell-based; settings: bt-549, 72 h; procedure, shortened: as §2
[17] = Chemical stability of compound in DMSO/aqueous buffer at 1 mg at pH 0.9 to 8.4 incubated at 37 degree C and measured upto 16 days by HPLC analysis; assay type: physicochemical; settings: read-out: Stability; procedure, shortened: as §1

Compound | Retention_time [1] [min] | IC50 [2] [nM] | Retention_time [3] [min] | Retention_time [4] [min] | Drug uptake [5] [nmol] | inhibition in vivo at 50 mg/kg [6] [%] | remaining at 384 h [7] [%] | IC50 [8] [nM] | IC50 [9] [nM] | Retention_time [10] [min] | IC50 [11] [nM] | Retention_time [12] [min] | Retention_time [13] [min] | Retention_time [14] [min] | Retention_time [15] [min] | Drug uptake [16] [nmol] | remaining at 384 h [17] [%]
CCOc1ccccc1NC(=O)c1ccc(C)c(S(=O)(=O)Nc2ccc(C)cc2)c1 | 4.067 | 100 | 4.025 | 3.992 | 5.14 | > 60 | 100 | 200 | 2100 | 4.05 | 4900 | 4.075 | 4.058 | 4.492 | 4.05 | 1.4 | 100
CCN(CC)CCNC(=O)c1c(C)[nH]c(/C=C2\C(=O)Nc3ccc(F)cc32)c1C [SUNITINIB] |  | 3500 |  |  |  |  |  | 3700 | 2200 |  | 2600 |  |  |  |  |  | 
